Data reported in ChEMBL document CHEMBL4028911, “Discovery of a Small-Molecule Bromodomain-Containing Protein 4 (BRD4) Inhibitor That Induces AMP-Activated Protein Kinase-Modulated Autophagy-Associated Cell Death in Breast Cancer” (J Med Chem, 2017).
Active and inactive are the calls of the source. The rule behind the calls is not given here.

Key:
MDA-MB-231 [1] = test: Induction of autophagy in human MDA-MB-231 cells assessed as downregulation of p62/SQSTM1 expression at 3 uM in presence of ATG5 siRNA by Western blot analysis; format: functional, cell-based
MCF7 [2] = test: Induction of autophagy in human MCF7 cells assessed as LC3 lipidation at 1.5 uM in presence of ATG5 siRNA by Western blot analysis; format: functional, cell-based
Mus musculus [3] = test: Toxicity in BALB/c mouse xenografted with human MDA-MB-231 cells assessed as effect on body weight at 25 to 100 mg/kg, ig administered once a day for […] measured every 3 days; format: organism-based; details: in vivo, po
Outline: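 Female BALB/c nude mice (6-8 weeks, 20-22 g) with subcutaneous MCF-7 or MDA-MB-231 xenografts (5×10^6 cells). At 100 mm3, given 25, 50 or 100 mg/kg intragastrically once daily, or vehicle, for 24 or 27 days. Body weight recorded every 3 days. MCF-7 n=7, MDA-MB-231 n=6 per group.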

Mus musculus [4] = test: In vivo inhibition of c-Myc expression in BALB/c mouse xenografted with human MDA-MB-231 cells at 100 mg/kg, ig administered once a day for 27 days by Western blot analysis; format: functional, organism-based
Outline: (§1)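 Tumor tissues excised from MCF-7 or MDA-MB-231 xenograft mice were lysed and analysed by western blot for BRD4, c-Myc, LC3 and cleaved caspase-3.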

Mus musculus [5] = test: Induction of cleavage of caspase-3 in BALB/c mouse xenografted with human MCF7 cells at 100 mg/kg, ig administered once a day for 24 days by Western blot analysis; format: functional, organism-based
Outline: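 Female BALB/c nude mice (6-8 weeks) given 5×10^6 MCF-7 or MDA-MB-231 cells subcutaneously. At 100 mm3 tumours, dosed intragastrically once daily (25, 50, 100 mg/kg, or vehicle) for 24 or 27 days. Excised tumours lysed and probed by western blot for caspase-3 cleavage.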

[6] = target: T1, Bromodomain-containing protein 4 (Homo sapiens, UniProt O60885); test: Inhibition of BRD4 interaction with AMPK in human MDA-MB-231 cells at 3 uM by co-immunoprecipitation assay; format: cell-based
Outline: (§2)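 Cells lysed in RIPA buffer (40 mM Tris-HCl pH 7.5, 150 mM NaCl, 0.5% NP-40, 5% glycerol, 10 mM NaF, protease inhibitors). Lysates incubated overnight at 4 °C with BRD4 or p53 antibody plus protein A/G beads, washed 3 times, resolved on 10% SDS-PAGE and blotted for AMPKα or p53.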

[7] = target: T1, Bromodomain-containing protein 4; test: Inhibition of BRD4 in human MCF7 cells assessed as downregulation of mTOR phosphorylation at ser244 at 1.5 uM measured up to 36 hrs by Western blot analysis; format: cell-based
Outline: (§3)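 MCF-7 (1.5 μM) or MDA-MB-231 (3 μM) cells treated for indicated times. Adherent and floating cells lysed in RIPA with 1 mM PMSF. Equal protein run on 10-15% SDS-PAGE, blotted to PVDF, blocked in milk or BSA, HRP/ECL detection. β-actin loading control.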

Mus musculus [8] = test: In vivo inhibition of BRD4 expression in BALB/c mouse xenografted with human MDA-MB-231 cells at 100 mg/kg, ig administered once a day for 27 days by Western blot analysis; format: functional, organism-based; outline: as §1
MDA-MB-231 [9] = test: Induction of autophagy in human MDA-MB-231 cells assessed as increase in LC3-2 expression at 3 uM by Western blot analysis; format: functional, cell-based; details: TDE = time-dependent effect
Outline: (§4)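 MDA-MB-231 cells (DMEM, 10% FBS, 37 °C, 5% CO2) exposed to 3 μM for indicated times. Adherent and floating cells collected, lysed in RIPA with 1 mM PMSF at 4 °C for 1 h. Protein quantified by DC assay, resolved on 10-15% SDS-PAGE, blotted to PVDF, ECL detection.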

[10] = target: T1, Bromodomain-containing protein 4; test: Inhibition of BRD4 in human MCF7 cells assessed as increase in ATG13 phosphorylation at ser318 at 1.5 uM up to 36 hrs by Western blot analysis; format: cell-based; outline: as §3
MCF7 [11] = test: Induction of autophagy in human MCF7 cells assessed as increase in LC3-2 expression at 1.5 uM by Western blot analysis; format: functional, cell-based; details: TDE = time-dependent effect
Outline: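 MCF-7 (1.5 µM) or MDA-MB-231 (3 µM) cells treated for indicated times. Adherent and floating cells lysed in RIPA with 1 mM PMSF, 4°C for 1 h. Equal protein run on 10-15% SDS-PAGE, transferred to PVDF, blocked with milk or BSA, probed with primary then HRP secondary antibodies, ECL detection; β-actin as loading control.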

[12] = target: T1, Bromodomain-containing protein 4; test: Inhibition of BRD4 interaction with p53 in human MDA-MB-231 cells at 3 uM by co-immunoprecipitation assay; format: cell-based; outline: as §2
[13] = target: T1, Bromodomain-containing protein 4; test: Inhibition of His/thioredoxin-tagged human recombinant BRD4 bromodomain-1 (43 to 166 residues) expressed in Escherichia coli BL21 Star (DE3) pre-incubated for 30 mins followed by biotinylated histone peptide H4 addition measured after 30 mins by AlphaScreen assay
Mus musculus [14] = test: In vivo Antiproliferative activity in BALB/c mouse xenografted with human MCF7 cells assessed as reduction in Ki-67 positive cells at 100 mg/kg, ig administered once a day for 24 days by hematoxylin-staining based immunohistochemistry analysis; format: functional, organism-based
Outline: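 Xenograft tumors from vehicle and 100 mg/kg groups were formalin-fixed and sectioned. Antigen retrieval by microwaving in EDTA buffer (pH 8.0) or citrate buffer (pH 6.0). […] Percentage of positive staining quantified.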

[15] = target: T1, Bromodomain-containing protein 4; test: Inhibition of BRD4 in human MDA-MB-231 cells assessed as increase in ATG13 phosphorylation at ser318 at 3 uM up to 36 hrs by Western blot analysis; format: cell-based; outline: as §3
MDA-MB-231 [16] = test: Induction of autophagy in human MDA-MB-231 cells assessed as reduction in cell viability at 3 uM administered at 1 hr post […] addition by MTT assay; format: functional, cell-based
Outline: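 MDA-MB-231 cells seeded at 5×10^4 cells/ml and grown 24 h. 3-MA (1 mM) added 1 h before 3 μM test agent. MTT (5 mg/ml) for 4 h, formazan dissolved in DMSO, absorbance read at 570 nm.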

MDA-MB-231 [17] = test: Induction of autophagy in human MDA-MB-231 cells assessed as upregulation of beclin1 expression at 3 uM measured up to 36 hrs by Western blot analysis; format: functional, cell-based; outline: as §4
[18] = target: T1, Bromodomain-containing protein 4; test: Inhibition of BRD4 in human MCF7 cells assessed as downregulation of AKT phosphorylation at thr308 at 1.5 uM measured up to 36 hrs by Western blot analysis; format: cell-based; outline: as §3
[19] = target: Bromodomain testis-specific protein (Homo sapiens, UniProt Q58F21); test: Inhibition of recombinant human N-terminal GST-tagged BRDT bromodomain-1 (22 to 138 residues) expressed in Escherichia coli expression system after 120 mins by TR-FRET assay
Outline: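 TR-FRET bromodomain binding. Recombinant BRD domain, BET ligand and test agent in 20 μl assay buffer with 1% DMSO final. Incubated 120 min at room temperature. Blank lacks BET ligand.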

[20] = target: T1, Bromodomain-containing protein 4; test: Inhibition of recombinant human BRD4 bromodomain-1 (49 to 170 residues) expressed in Escherichia coli expression system after 120 mins by TR-FRET assay

inhibition [6]: Active
inhibition [7]: Active
inhibition [10]: Active
inhibition [12]: inactive
IC50 [13]: 430 nM
inhibition [15]: Active
inhibition [18]: Active
IC50 [19]: > 100000 nM
IC50 [20]: 470 nM
Structure (SMILES): Cc1cc(-c2nc3sc4c(c3c(=O)[nH]2)CCN(C)C4)cc(C)c1O
Activity (MDA-MB-231 [1]): inactive
Activity (MCF7 [2]): inactive
Activity (Mus musculus [3]): Non-Toxic
Activity (Mus musculus [4]): Active
Activity (Mus musculus [5]): Active
Activity (Mus musculus [8]): Active
Activity (MDA-MB-231 [9]): Tde
Activity (MCF7 [11]): Tde
Activity (Mus musculus [14]): Active
Activity (MDA-MB-231 [16]): inactive
Activity (MDA-MB-231 [17]): Active
